Sampled rows, rich in hits. Any-hit rate of the full collection: about 2.9%.
SENP8 block-1: SENP8 protease inhibitors, primary screen, biochemical, luminescence; purified SENP8, Z-RLRGG-aminoluciferin cleavage; Sentrin-specific protease 8 (Homo sapiens), Q96LD8; AID 2540, 2010; inhibition, % at 10 µM; 1.2% of 330,000 active; in the data active means inhibition above about 50%
Target sequence (Q96LD8 whole entry, looked up): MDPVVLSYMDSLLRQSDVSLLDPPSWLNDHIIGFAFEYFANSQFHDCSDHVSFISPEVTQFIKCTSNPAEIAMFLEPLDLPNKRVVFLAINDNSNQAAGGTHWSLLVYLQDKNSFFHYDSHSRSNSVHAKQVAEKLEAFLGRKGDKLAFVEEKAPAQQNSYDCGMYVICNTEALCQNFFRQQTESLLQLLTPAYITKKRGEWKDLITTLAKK
HSP90 inh: HSP90 inhibitors, primary screen, cell lysate, luminescence | Rabbit reticulocyte lysate, luciferase refolding luminescence, 3 h | inhibition, % at 5.6 µM | 0.91% of 290,000 active | AID 1789, 2009;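 active means inhibition above the screen-wide mean plus 3 SD, computed separately per campaign, cut at about 16% in these data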;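 further: inhibitors lower the luminescence because luciferase stays unfolded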
SENP6 block: SENP6 protease inhibitors, primary screen, biochemical, luminescence, uHTS; inhibition, % at 10 µM; Sentrin-specific protease 6 (Homo sapiens), Q9GZR1; Recombinant SENP6 catalytic domain, aminoluciferin luminescence; 1.8% of 330,000 active;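 active means inhibition above about 50% at the single tested dose, limit read from the data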
Target sequence (Q9GZR1 628-1112 limits assumed): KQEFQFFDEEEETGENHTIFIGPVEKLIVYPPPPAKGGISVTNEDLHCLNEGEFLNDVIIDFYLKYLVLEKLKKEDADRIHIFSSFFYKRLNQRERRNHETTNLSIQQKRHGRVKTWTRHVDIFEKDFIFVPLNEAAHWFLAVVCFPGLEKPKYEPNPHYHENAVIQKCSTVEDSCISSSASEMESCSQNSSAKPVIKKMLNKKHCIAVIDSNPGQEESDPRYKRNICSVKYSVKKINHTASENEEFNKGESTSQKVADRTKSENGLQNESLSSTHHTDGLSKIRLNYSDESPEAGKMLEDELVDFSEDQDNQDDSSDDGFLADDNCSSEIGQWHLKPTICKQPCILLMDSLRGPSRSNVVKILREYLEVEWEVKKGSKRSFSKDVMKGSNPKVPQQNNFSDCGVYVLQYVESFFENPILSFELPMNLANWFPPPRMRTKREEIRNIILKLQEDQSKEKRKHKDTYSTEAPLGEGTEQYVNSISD
SENP7 block: SENP7 protease inhibitors, primary screen, biochemical, luminescence, uHTS. Sentrin-specific protease 7 (Homo sapiens), Q9BQF6. recombinant SENP7, Z-RLRGG-aminoluciferin luminescence, 40 min. inhibition, % at 5 µM. 1.5% of 330,000 active. AID 434973, 2010;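 active means inhibition above about 50% at the single test dose, limit read from the data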
SENP8 block-2: human SENP8 protease inhibitors, primary screen, biochemical, fluorescence, Nedd8 protein substrate, uHTS; Sentrin-specific protease 8 (Homo sapiens), Q96LD8; recombinant SENP8; inhibition, % at 20 µM; 0.64% of 360,000 active; in the data active means inhibition mostly above about 40%, no sharp cut-off; inactive means mostly below about 27%
SENP1 FRET inh: human SENP1 catalytic domain inhibitors, primary screen, biochemical, FRET, uHTS; Sentrin-specific protease 1 (Homo sapiens), Q9P0U3; recombinant SENP1 catalytic domain, CyPet-SUMO1-YPet FRET cleavage; inhibition, % at 10 µM; 0.21% of 360,000 active;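 active means inhibition at least 30% at 10 µM, raw YFP signal under a set limit, fluorescence ratio 0.5 to 1.5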
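Test system: hSENP1 catalytic domain, recombinant; Amount: 20 pM final SENP1 enzyme; Medium: Tris pH 8 buffer plus EDTA, NaCl, BME, BSA, NP40, catalase; Schedule: 50 min enzyme reaction, room temperature, light-protected; Technique: FRET fluorescence in CFP and YFP emission channels; Controls: no-enzyme wells low, DMSO-plus-enzyme wells high control.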
SENP8 conf: human SENP8 protease inhibitors, confirmation, biochemical, Nedd8 protein substrate, single concentration; shares compounds with SENP8 block-2; purified SENP8, Nedd8-AMC/pro-Nedd8 cleavage fluorescence, 30 min; inhibition, % at 25 µM; 15% of 1,400 active; AID 624319, 2012; in the data active means inhibition mostly above about 39%, no sharp cut-off; inactive means mostly below about 34%
Each line names hits and unclear results; the compound was inactive in the other large screens (follow-up assays come after a bar, where shown).

O=C(Nc1ccc(NC(=O)c2cccs2)cc1)c1cccs1	none
O=C(Nc1cccc(Cl)c1)c1ccc(NCCCN2CCOCC2)c([N+](=O)[O-])c1	SENP8 block-2 41 | SENP8 conf inactive
Cc1nc2c(C(=O)Nc3ccc(N4CCCC(O)C4)cc3)snc2c(=O)[nH]1 (stereo not drawn)	SENP8 block-2 57 | SENP8 conf inactive
O=S(=O)(c1ccccc1C(F)(F)F)N1C=CC(C(F)(F)F)=NCC1	SENP8 block-2 41 (no result: SENP8 block-1, SENP6 block, SENP7 block) | SENP8 conf inactive
CC1=NN(c2ccccc2)C(=O)C1C(=S)SC1CC(=O)NC1=O (stereo not drawn)	SENP8 block-2 45 (no result: SENP8 block-1, HSP90 inh, SENP6 block, SENP7 block) | SENP8 conf inactive
COc1cc(/C=N/NC(=O)c2nc(C)cc(C)n2)ccc1O	none
O=C(O)c1cccc(NC(=O)C2CCCO2)c1 (stereo not drawn)	none
CCS(=O)(=O)N1CCCC(C(=O)N2CCc3ccccc3C2)C1 (stereo not drawn)	SENP8 block-2 53 | SENP8 conf 54
CCOC(=O)CSc1nc2ccc(C)cc2cc1C#N	none
O=C(NCCc1cccs1)c1ccc(Cl)c(Cl)c1	none
CC(C)(C)c1ccc2c(c1)OC(C(=O)N/N=C/c1ccc([N+](=O)[O-])o1)CO2 (stereo not drawn)	SENP8 block-2 44 | SENP8 conf inactive
CCOP(=O)(OCC)C(Cc1ccc(OC)c(OC)c1)N=C(c1ccccc1)c1ccccc1 (stereo not drawn)	none (no result: SENP8 block-1, HSP90 inh, SENP6 block, SENP7 block)
O=C(NN1C(=O)C2C3c4ccccc4C(c4ccccc43)[C@@H]2C1=O)c1ccccc1 (stereo partly drawn)	none
O=C(Nc1ccc(O)cc1)C1CC=CCC1 (stereo not drawn)	SENP8 block-2 41.2 | SENP8 conf 49.0
Cc1nnc(N/N=C/c2ccc(Br)cc2)n1N	none
C/C(=N\NC(=O)c1[nH]c2c([N+](=O)[O-])cc(C)cc2c1-c1ccccc1)c1cccnc1	SENP8 block-2 60.3 | SENP8 conf inactive
N#Cc1c(-c2ccccc2)nc(SCC(=O)N2c3ccccc3Sc3ccccc32)[nH]c1=O	none
O=C(c1ccc([N+](=O)[O-])o1)N1CCN(Cc2ccccc2)CC1	SENP8 block-2 42.4 | SENP8 conf inactive
CC(Nc1cc(N2CCNCC2)ccc1[N+](=O)[O-])c1ccccc1 (stereo not drawn)	none
Cc1ccc(NC(=S)N/N=C/c2ccc(OCCC(C)C)cc2)c(C)c1	SENP8 block-2 41.2 | SENP8 conf inactive
COc1ccc2c(c1)/C(=C\c1cccc(/C=C3/C(=O)Nc4ccc(OC)cc43)n1)C(=O)N2	none (no result: SENP8 block-1, HSP90 inh, SENP6 block, SENP7 block)
CC(C)CCNC(=O)C1(c2cccs2)CCOCC1	SENP8 block-2 41 | SENP8 conf inactive
CCOC(=O)C1=CC[C@@H](c2ccccc2)N(S(=O)(=O)c2ccc(C)cc2)[C@H]1C#N	none (no result: SENP8 block-1, HSP90 inh, SENP6 block, SENP7 block)
CCCN(C(=O)C(=O)Nc1ccc2nc3n(c(=O)c2c1)CCCCC3)c1ccc(OCC)cc1	none
CC(=O)NC1CC2CCCC(C1)N2C(=O)Nc1c(C)cccc1C (stereo not drawn)	none (no result: SENP8 block-1, HSP90 inh, SENP6 block, SENP7 block)
O=C1NC[C@@H](CCCCN2C[C@H](Cc3ccc(O)cc3)N(CCc3ccc(O)cc3)C(=O)C2=O)N(CCc2ccccc2)C1=O	none (no result: SENP8 block-1, HSP90 inh, SENP6 block, SENP7 block)
CNc1ccc([N+](=O)[O-])cc1-c1nc2ccccc2[nH]c1=O	SENP8 block-2 41.9 | SENP8 conf inactive
CC(=O)Oc1ccc2ccc3ccc(C(C)=O)cc3c2c1	none (no result: SENP8 block-1, HSP90 inh, SENP6 block, SENP7 block)
CC(C)n1nc(C(=O)OCC(=O)NCCc2ccc(S(N)(=O)=O)cc2)c2ccccc2c1=O	none (no result: SENP8 block-1, HSP90 inh, SENP6 block, SENP7 block)
COc1cccc(C2=NOC(C(=O)N3CCc4ccccc4C3)C2)c1 (stereo not drawn)	SENP8 block-2 51 | SENP8 conf 61
CC(=O)c1ccccn1	none (no result: HSP90 inh)
CCOC(=O)c1c(C)nc2c(C)cccn12	none
CC(C)OC(=O)c1ccc(NC(=O)c2ccccc2)cc1	none
N#Cc1ncc(C(F)(F)F)cc1Sc1ccc(N)cc1	SENP8 block-2 44.6 | SENP8 conf inactive
O=C(NCc1ccccc1)c1ccccc1	SENP8 block-2 62.2 (no result: SENP8 block-1, HSP90 inh, SENP6 block, SENP7 block) | SENP8 conf inactive
CC1CCN(C(=O)CSc2nnc(-c3ccccc3F)o2)CC1	none
C/C(=N/O)c1ccccn1	SENP8 block-2 50.9 | SENP8 conf inactive
CC1(C)C(=O)C=CC(=O)C(C)(C)C(=O)C=CC(=O)C(C)(C)C2=CC=C(O2)C(C)(C)C(=O)C=CC1=O	SENP8 block-2 48 (no result: SENP8 block-1, HSP90 inh, SENP6 block, SENP7 block) | SENP8 conf inactive
NS(=O)(=O)c1ccc(CCNC(=O)COC(=O)c2ccc([N+](=O)[O-])o2)cc1	SENP8 block-2 46.8 (no result: HSP90 inh) | SENP8 conf 89.4
Cc1nc2ccccc2n1CC(O)COCC1CC=CCC1 (stereo not drawn)	SENP8 block-2 43 | SENP8 conf inactive
CCOC(=O)c1[nH]c(C)c(C(=O)OCC(=O)N2CCCCC2C)c1C (stereo not drawn)	SENP8 block-2 41.0 | SENP8 conf inactive
CCCN(CC(=O)Nc1ccccc1C)C(=O)c1ccc(N2CCCC2=O)cc1	none (no result: HSP90 inh)
CC1(C)Cc2cccc(OCC(=O)OCC(=O)Nc3cccc(S(N)(=O)=O)c3)c2O1	SENP8 block-2 40.5 | SENP8 conf inactive
COc1cc(NC(C)=O)c2ncccc2c1[N+](=O)[O-]	SENP8 block-2 47.7 | SENP8 conf inactive
O=[N+]([O-])c1ccc(N2CCCC2)cc1NC(c1ccccc1)c1ccccc1	SENP8 block-2 56.4 | SENP8 conf inactive
COc1ccc(NC(=O)C2CCCO2)cc1 (stereo not drawn)	none
CCOC(=O)/C(C#N)=C\C=C1C=CN(C)C=C1	SENP8 block-2 51.7 | SENP8 conf inactive
N/C(=N\OC(=O)c1ccc(F)cc1)c1ccc(Br)cc1	none
CC(C)C(=O)Nc1ccc(Cl)cc1-c1nc2ccccc2[nH]c1=O	none
CC1=NN(Cc2ccccc2)C(=O)C1	SENP8 block-2 42.8 | SENP8 conf inactive
